Test results from ChEMBL document CHEMBL1139732, “Identification and optimisation of 5-amino-7-aryldihydro-1,4-diazepines as 5-HT2A ligands” (Bioorg Med Chem Lett, 2006).
pIC50: −log10 of the molar value.

Experiments:
[1] = target: Voltage-gated inwardly rectifying potassium channel KCNH2 (Homo sapiens, UniProt Q12809); test: Activity at HERG potassium channel; format: functional
[2] = target: 5-hydroxytryptamine receptor 2A (Homo sapiens, UniProt P28223); test: Displacement of [3H]ketanserin from human 5HT2A receptor expressed in CHOK1 cells; format: cell-based, CHO-K1
5-hydroxytryptamine receptor 2A (Homo sapiens, UniProt P28223), sequence (P28223 whole entry): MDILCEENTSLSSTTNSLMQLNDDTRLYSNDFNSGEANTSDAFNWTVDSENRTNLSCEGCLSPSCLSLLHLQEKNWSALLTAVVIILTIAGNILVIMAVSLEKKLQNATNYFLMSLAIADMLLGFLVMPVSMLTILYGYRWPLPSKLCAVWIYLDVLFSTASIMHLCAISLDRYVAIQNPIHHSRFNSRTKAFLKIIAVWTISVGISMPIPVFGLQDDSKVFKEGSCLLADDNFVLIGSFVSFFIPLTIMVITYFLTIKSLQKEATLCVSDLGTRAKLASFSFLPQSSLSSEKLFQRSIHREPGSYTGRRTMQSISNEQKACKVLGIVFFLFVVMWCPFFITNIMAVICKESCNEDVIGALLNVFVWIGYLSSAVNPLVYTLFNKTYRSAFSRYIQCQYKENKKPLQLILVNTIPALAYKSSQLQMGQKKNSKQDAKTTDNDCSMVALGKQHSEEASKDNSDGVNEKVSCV
Procedure, shortened: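 Membranes from confluent CHO K1 cells expressing human 5-HT2A were incubated with [3H]ketanserin (76 Ci/mmol) for 15 min at 37 °C with shaking at 180 rpm. Buffer was 50 mM Tris pH 7.7, 0.1% ascorbate, pargyline, MgSO4 and 0.5 mM EDTA. Bound and free ligand were separated by GF/B filtration and the filters counted. Mianserin defined non-specific binding. Five-point log titrations were fitted with a four-parameter curve to give IC50 and Ki.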

[3] = target: T1, 5-hydroxytryptamine receptor 2C (Homo sapiens, UniProt P28335); test: Binding affinity to 5HT2C receptor
T1 sequence (P28335 whole entry): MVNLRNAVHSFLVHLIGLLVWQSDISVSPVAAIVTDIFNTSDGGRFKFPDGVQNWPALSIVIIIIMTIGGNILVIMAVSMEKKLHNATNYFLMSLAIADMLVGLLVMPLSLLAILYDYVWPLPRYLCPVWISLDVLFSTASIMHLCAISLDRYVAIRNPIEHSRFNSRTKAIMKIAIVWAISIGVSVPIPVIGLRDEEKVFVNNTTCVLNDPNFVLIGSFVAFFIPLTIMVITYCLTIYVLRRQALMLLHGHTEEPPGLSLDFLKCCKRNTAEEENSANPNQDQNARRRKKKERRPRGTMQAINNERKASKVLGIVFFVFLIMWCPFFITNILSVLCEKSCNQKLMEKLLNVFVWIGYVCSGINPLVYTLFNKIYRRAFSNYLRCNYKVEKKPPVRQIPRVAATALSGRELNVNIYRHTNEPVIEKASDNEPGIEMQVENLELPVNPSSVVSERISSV

[4] = target: 5-hydroxytryptamine receptor 2A (Rattus norvegicus, UniProt P14842); test: Binding affinity to rat 5HT2A receptor
5-hydroxytryptamine receptor 2A (Rattus norvegicus, UniProt P14842), sequence (P14842 whole entry): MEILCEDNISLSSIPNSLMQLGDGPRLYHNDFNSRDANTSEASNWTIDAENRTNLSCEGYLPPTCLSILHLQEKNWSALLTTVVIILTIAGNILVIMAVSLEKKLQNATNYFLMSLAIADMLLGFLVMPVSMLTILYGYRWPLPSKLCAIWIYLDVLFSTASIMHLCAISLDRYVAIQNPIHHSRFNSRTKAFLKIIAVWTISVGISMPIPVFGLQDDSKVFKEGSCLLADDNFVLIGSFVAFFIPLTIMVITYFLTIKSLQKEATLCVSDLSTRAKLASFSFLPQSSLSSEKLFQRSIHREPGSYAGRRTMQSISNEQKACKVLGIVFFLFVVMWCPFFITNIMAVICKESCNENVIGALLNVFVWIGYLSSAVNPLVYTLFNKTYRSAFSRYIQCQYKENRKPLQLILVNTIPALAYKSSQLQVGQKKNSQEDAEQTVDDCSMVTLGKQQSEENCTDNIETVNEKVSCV

Voltage-gated inwardly rectifying potassium channel KCNH2, sequence (Q12809 whole entry): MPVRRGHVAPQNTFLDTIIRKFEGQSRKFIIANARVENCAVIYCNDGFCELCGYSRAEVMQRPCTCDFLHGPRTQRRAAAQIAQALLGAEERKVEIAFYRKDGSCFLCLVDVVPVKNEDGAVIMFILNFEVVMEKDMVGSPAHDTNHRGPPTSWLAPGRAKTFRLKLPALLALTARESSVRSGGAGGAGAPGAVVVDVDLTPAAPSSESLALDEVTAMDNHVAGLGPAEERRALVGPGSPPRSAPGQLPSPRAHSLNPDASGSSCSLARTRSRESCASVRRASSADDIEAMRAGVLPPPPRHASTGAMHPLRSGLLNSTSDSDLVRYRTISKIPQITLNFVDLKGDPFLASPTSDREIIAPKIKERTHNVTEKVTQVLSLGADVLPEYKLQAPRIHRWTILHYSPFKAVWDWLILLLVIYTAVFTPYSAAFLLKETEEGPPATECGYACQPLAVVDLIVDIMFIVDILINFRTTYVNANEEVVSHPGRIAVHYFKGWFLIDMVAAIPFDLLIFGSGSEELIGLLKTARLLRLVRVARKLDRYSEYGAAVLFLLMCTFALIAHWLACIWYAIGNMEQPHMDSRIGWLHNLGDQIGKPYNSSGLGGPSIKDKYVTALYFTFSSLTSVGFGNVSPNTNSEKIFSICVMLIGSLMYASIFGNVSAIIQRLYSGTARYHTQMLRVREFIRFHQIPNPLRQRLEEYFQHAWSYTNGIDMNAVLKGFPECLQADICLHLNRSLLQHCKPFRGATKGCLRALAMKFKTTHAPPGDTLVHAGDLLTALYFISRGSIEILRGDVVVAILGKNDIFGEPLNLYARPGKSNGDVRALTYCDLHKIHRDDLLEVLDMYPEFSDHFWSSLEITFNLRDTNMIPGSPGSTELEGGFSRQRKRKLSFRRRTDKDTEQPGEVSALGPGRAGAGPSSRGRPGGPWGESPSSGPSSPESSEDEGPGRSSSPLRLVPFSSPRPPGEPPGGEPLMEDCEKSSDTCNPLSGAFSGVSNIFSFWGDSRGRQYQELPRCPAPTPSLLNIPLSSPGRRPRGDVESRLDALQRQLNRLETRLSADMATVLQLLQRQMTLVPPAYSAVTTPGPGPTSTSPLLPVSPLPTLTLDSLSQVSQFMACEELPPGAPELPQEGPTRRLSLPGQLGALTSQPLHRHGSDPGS

Row | Structure (SMILES) | pIC50 [2] | pIC50 [3] | pIC50 [4] | Activity [1]
1 | Cc1ccc(C2=CC(NC(C)(C)C)=NCCN2)c(C)c1 | 7.15 | – | – | > 1000 nM
2 | CCN(CC)C1=NCCNC(c2ccc(C)cc2)=C1 | < 6.00 | – | – | > 1000 nM
3 | CC(C)(C)NC1=NCCNC(c2cccc(C(F)(F)F)c2)=C1 | 6.29 | – | – | > 1000 nM
4 | CCN(CC)C1=NCCNC(c2ccccc2F)=C1 | < 6.00 | – | – | > 1000 nM
5 | CC(C)(C)NC1=NCCNC(c2ccc(F)cc2)=C1 | 7.68 | 6.20 | – | > 1000 nM
6 | Cc1ccc(C2=CC(N3CCOCC3)=NCCN2)cc1 | < 6.00 | – | – | > 1000 nM
7 | CC(C)(C)NC1=NCCNC(c2ccccc2)=C1 | 7.46 | 5.98 | – | > 1000 nM
8 | CC(C)(C)NC1=NCCNC(c2ccccc2F)=C1 | 7.74 | – | – | > 1000 nM
9 | COc1ccc(C2=CC(NC(C)(C)C)=NCCN2)cc1 | 6.27 | – | – | > 1000 nM
10 | Cc1ccc(C2=CC(N3CCNCC3)=NCCN2)cc1 | < 6.00 | – | – | > 1000 nM
11 | CC(C)(C)NC1=NCCNC(c2ccc(C#N)cc2)=C1 | 5.55 | – | – | > 1000 nM
12 | CC(C)(C)NC1=NCCNC(c2ccccc2Cl)=C1 | 7.12 | – | – | > 1000 nM
13 | Cc1ccccc1C1=CC(NC(C)(C)C)=NCCN1 | 6.95 | – | – | > 1000 nM
14 | CC(C)(C)CNC1=NCCNC(c2ccccc2F)=C1 | 5.82 | – | – | > 1000 nM

Stronger by pIC50 [2], values ahead:

Row | pIC50 [2] | pIC50 [3] | pIC50 [4] | Structure (SMILES) | Activity [1]
15 | 8.35 | – | – | CCC(C)(CC)NC1=NCCNC(c2ccccc2F)=C1 | > 1000 nM
16 | 8.43 | 7.07 | – | CCC(CC)(CC)NC1=NCCNC(c2ccc(F)cc2F)=C1 | > 1000 nM
17 | 8.62 | – | – | Cc1ccc(C2=CC(NC(C)(C)Cc3ccccc3)=NCCN2)cc1 | 300 nM
18 | 8.80 | – | – | CC1(NC2=NCCNC(c3ccc(F)cc3)=C2)CCCCC1 | > 1000 nM
19 | 8.82 | 7.80 | – | CCC(C)(CC)NC1=NCCNC(c2ccc(F)cc2)=C1 | > 1000 nM
20 | 7.85 | – | – | Cc1ccc(C2=CC(NC(C)(C)C)=NCCN2)c(F)c1 | > 1000 nM
21 | 9.10 | – | – | CCC1(NC2=NCCNC(c3ccc(F)cc3)=C2)CCCC1 | > 1000 nM
22 | 7.96 | – | – | CC(C)(C)NC1=NCCNC(c2ccc(F)cc2F)=C1 | > 1000 nM
23 | 7.83 | 7.12 | – | CCC(C)(CC)NC1=NCCNC(c2ccc(C)cc2)=C1 | > 1000 nM
24 | 8.96 | 7.57 | 8.64 | CCC1(NC2=NCCNC(c3ccc(F)cc3F)=C2)CCCC1 | > 1000 nM
25 | 7.96 | – | – | Cc1ccc(C2=CC(NC(C)(C)C)=NCCN2)cc1 | > 1000 nM
26 | 8.42 | – | – | CC(C)(Cc1ccccc1)NC1=NCCNC(c2ccccc2F)=C1 | 270 nM
27 | 8.44 | – | – | CCC1(NC2=NCCNC(c3ccccc3F)=C2)CCCC1 | > 1000 nM
28 | 8.85 | – | – | CC(C)(NC1=NCCNC(c2ccc(F)cc2F)=C1)C1CCC1 | > 1000 nM
